Experimental data from ChEMBL document CHEMBL1153354, “Amide-containing diketoacids as HIV-1 integrase inhibitors: synthesis, structure-activity relationship analysis, and biological activity” (Bioorg Med Chem, 2009).

Legend:
[1] = target: T1, Human immunodeficiency virus type 1 integrase (Human immunodeficiency virus 1, UniProt Q7ZJM1); experiment: Inhibition of HIV1 integrase strand transfer activity
Outline: (§1)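 Wild-type IN (200 nM final) preincubated with inhibitor 30 min at 30 °C in buffer of 50 mM NaCl, 1 mM HEPES pH 7.5, 50 μM EDTA, 50 μM DTT, 10% glycerol, 7.5 mM MnCl2, 0.1 mg/mL BSA, 10 mM 2-mercaptoethanol, 10% DMSO, 25 mM MOPS pH 7.2. Then 20 nM 5'-32P-labeled linear oligonucleotide substrate added, 1 h further. Quenched with formamide/EDTA loading dye.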

[2] = target: T1, Human immunodeficiency virus type 1 integrase; experiment: Inhibition of HIV1 integrase 3' processing activity; outline: as §1

T1 sequence (Q7ZJM1 whole entry): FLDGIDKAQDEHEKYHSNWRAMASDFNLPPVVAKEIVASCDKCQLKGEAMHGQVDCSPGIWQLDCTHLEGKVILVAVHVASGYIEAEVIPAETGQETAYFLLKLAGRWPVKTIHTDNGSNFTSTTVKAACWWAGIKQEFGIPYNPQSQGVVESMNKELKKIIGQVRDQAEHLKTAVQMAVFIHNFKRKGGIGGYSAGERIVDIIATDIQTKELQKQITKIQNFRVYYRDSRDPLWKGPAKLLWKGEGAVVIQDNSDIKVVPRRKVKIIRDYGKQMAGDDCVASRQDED

| SMILES | IC50 [1] [µM] | IC50 [2] [µM] |
| --- | --- | --- |
| O=C(/C=C/c1ccc(O)cc1)Nc1cccc(C(=O)/C=C(\O)C(=O)O)c1 | 7 | 26 |
| O=C(O)/C(O)=C/C(=O)c1cccc(NC(=O)c2ccccc2O)c1 | 11 | 41 |
| O=C(O)/C(O)=C/C(=O)c1cccc(NC(=O)c2cc([N+](=O)[O-])cc([N+](=O)[O-])c2O)c1 | 2 | 8 |
| O=C(O)/C(O)=C/C(=O)c1cccc(NC(=O)c2ccccc2Cl)c1 | 18 | 92 |
| COc1cc(/C=C/C(=O)Nc2cccc(C(=O)/C=C(\O)C(=O)O)c2)ccc1O | 11 | 42 |
| COc1cccc(C(=O)Nc2cccc(C(=O)/C=C(\O)C(=O)O)c2)c1 | 12 | 69 |
| O=C(/C=C/c1ccc(F)cc1)Nc1cccc(C(=O)/C=C(\O)C(=O)O)c1 | 7 | 22 |
| O=C(O)/C(O)=C/C(=O)c1cccc(NC(=O)c2cccc(Cl)c2)c1 | 15 | 57 |
| COc1ccc(/C=C/C(=O)Nc2cccc(C(=O)/C=C(\O)C(=O)O)c2)cc1 | 11 | 30 |
| Cc1cccc(C(=O)Nc2cccc(C(=O)/C=C(\O)C(=O)O)c2)c1O | 10 | 48 |
| O=C(Cc1ccccc1)Nc1cccc(C(=O)/C=C(\O)C(=O)O)c1 | 7 | 56 |
| O=C(O)/C(O)=C/C(=O)c1cccc(NC(=O)c2ccc(O)cc2)c1 | 13 | 81 |
| O=C(O)/C(O)=C/C(=O)c1cccc(NC(=O)c2ccco2)c1 | 33 | > 100 |
| O=C(O)/C(O)=C/C(=O)c1cccc(NC(=O)c2ccccc2)c1 | 31 | > 100 |
| COc1ccc(C(=O)Nc2cccc(C(=O)/C=C(\O)C(=O)O)c2)cc1 | 19 | 95 |
| COc1ccccc1C(=O)Nc1cccc(C(=O)/C=C(\O)C(=O)O)c1 | 13 | 73 |
| O=C(/C=C/c1ccc(Cl)cc1)Nc1cccc(C(=O)/C=C(\O)C(=O)O)c1 | 4 | 18 |
